From PubChem BioAssay
PRMT1 inh: inhibitors of human PRMT1; hit rate 1.3% among 370,000; AID 652257; recombinant PRMT1, activity-based probe fluorescence polarization; inhibition, % at 2.79 µM;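 active means inhibition above about 21% made by adding two undisclosed values, limit read from the data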
TCR CD3 inh: blocks the human TCR-CD3 interaction | AID 651800 | inhibition, % at 9.4 µM | TAMRA-labeled TCR probe fluorescence, biochemical | hit rate 0.37% among 360,000; in the data active means inhibition above about 19%;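 further: recombinant mutant TCR 2C K166C tagged with TAMRA read by polarization; 0% = receptor in buffer alone and 100% = receptor with positive control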
rCAG binder: binds r(CAG) RNA repeats | inhibition, % at 3 µM | hit rate 1.3% among 370,000 | r(CAG) RNA repeat, TO-PRO-1 dye displacement fluorescence;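 active means inhibition above the plate cutoff, the mean of all test compounds on that plate plus 3 SD, cut at about 35% in these data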;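 further: 0% = DMSO alone and 100% = 100 µM mitoxantrone as full dye displacement; higher means more dye released from RNA so lower well fluorescence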
SIAE primary: human SIAE inhibition, primary screen; Q9HAT2; SIAE FP-Rh probe binding, fluorescence polarization; inhibition, % at 9.66 µM; hit rate 0.69% among 370,000; AID 1053197;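 active means inhibition above a cutoff: mean of compounds within the control limits plus 3 SD of those, cut at about 17% in these data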;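 further: 0% = plate median of compound wells and 100% = probe without SIAE protein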
ABHD4 inh: inhibits mouse alpha/beta hydrolase domain 4 | Q8VD66 | purified mABHD4, FP-Rh probe fluorescence polarization | inhibition, % at 8.92 µM | hit rate 0.54% among 370,000;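 active means inhibition exceeding the mean over every tested compound plus 3 SD, cut at about 30% in these data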;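 further: 0% = plate median of compound wells and 100% = S159A mutant with DMSO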
Target sequence (Q8VD66 whole entry, looked up, the tested form may be a part): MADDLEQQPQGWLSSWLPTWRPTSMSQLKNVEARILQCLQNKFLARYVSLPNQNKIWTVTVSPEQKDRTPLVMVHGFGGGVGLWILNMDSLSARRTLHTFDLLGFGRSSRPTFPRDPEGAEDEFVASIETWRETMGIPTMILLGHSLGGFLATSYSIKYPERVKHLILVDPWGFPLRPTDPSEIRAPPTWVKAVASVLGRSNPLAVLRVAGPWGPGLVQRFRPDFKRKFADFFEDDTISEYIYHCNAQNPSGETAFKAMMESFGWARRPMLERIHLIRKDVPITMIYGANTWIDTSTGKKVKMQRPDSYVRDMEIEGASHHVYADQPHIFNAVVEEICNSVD
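Assay system: mouse ABHD4 enzyme, wild type / Also added: fluorescent activity-based probe FP-Rh / Doses: single nominal dose of 8.92 µM, 0.89% DMSO final / Timing: 45 min compound pre-incubation plus 60 min probe step, 25 °C / Signal: FP readout, ex 525 nm / em 598 nm / Control set: S159A mutant/DMSO as 100%, compound-well median as 0%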
* marks the source's active call; other numbers are inactive results; · = not tested or not shown. Most compounds without a hit are left out; they make up all but 3.3% or so of the library.

SMILES	PRMT1 inh	TCR CD3 inh	rCAG binder	SIAE primary	ABHD4 inh
CCCCCCCC(=O)N[C@H]1CC[C@@]23CCCN2C(=O)CCC[C@H]3[C@H]1CCC	3.5	·	·	4.5	1.0
CCOc1cc2nc(-c3ccc(OC)c(OC)c3)nc(NCCCN3CCOCC3)c2cc1OC	10.3	-9.3	2.8	-2.3	-0.7
COc1cccc(OC)c1NC(=O)OC1CCC12CCC(c1ccccc1)CC2 (stereo unspecified)	-3.1	·	·	6.3	-5.8
CC1=C(C(=O)NCc2ccc3c(c2)OCO3)C2(CCC(C)CC2)OC1=O (stereo unspecified)	-5.1	-4.2	4.8	1.7	4.5
N=c1c(C(=O)NC2CCCCC2)cc2c(=O)n3ccccc3nc2n1CCc1ccccc1	-0.5	2.9	5.3	92.5*	0.0
COc1ccc(Cn2cc(COC(=O)NCC(C)C)nn2)cc1	-0.7	·	2.8	-0.7	3.8
CC(CCC(=O)NN)C1CCC2C3CCC4CC(O)CCC4(C)C3CCC12C (stereo unspecified)	0.4	3.6	5.0	-10.7	5.2
COc1ccc(NC(=O)NC2CCN(S(=O)(=O)c3ccc(F)cc3)CC2)cc1OC	-2.6	·	1.0	3.9	1.8
Cc1cc(N=Nc2ccccc2C(=O)O)c(C)c(C)c1O	3.3	-6.0	49.7*	4.6	13.1
N#Cc1c(C(F)(F)F)cc(-c2ccccc2)[nH]c1=O	-1.2	8.3	19.5	-1.3	-7.5
NC(=O)c1ccc(NC(=O)CSC(=O)c2ccccc2)cc1	35.9*	3.8	3.3	-5.3	-2.5
C[C@H]1/C=C/CC(=O)N[C@@H](c2ccc3ccccc3c2)[C@@H](C)/C=C/CC(=O)N[C@H]1c1ccc2ccccc2c1	-3.7	·	17.7	-12.3	-30.3
C=CCn1c(SCC(=O)Nc2ccc(CCCC)cc2)nnc1-c1ccc(Cl)cc1	5.7	·	1.6	-0.5	0.4
O=C(CC1S/C(=N/N=C/c2ccco2)NC1=O)Nc1ccccc1 (stereo unspecified)	1.6	5.5	7.7	1.2	5.4
COc1ccc(NC(=O)Cn2c(=O)oc3cc(S(=O)(=O)N4CCCC4)ccc32)cc1	0.7	-3.6	8.1	-2.0	0.4
COc1ccccc1C(=O)Nc1ccc(S(=O)(=O)Nc2cc(C)on2)cc1	-4.2	1.7	4.7	26.9*	0.5
COc1ccc(-n2c(-c3ccc(Cl)cc3)c[nH]c2=S)cc1	23.8*	-12.2	4.1	4.8	-3.8
CCOc1ccc(-n2c(SCC(=O)Nc3ccccc3-c3ccccc3)nnc2-c2cccs2)cc1	-1.4	·	7.6	-3.9	-9.9
COc1cc(/C=C2\C(=N)N3N=C(S(C)(=O)=O)SC3=NC2=O)ccc1OCCOc1ccc(C)cc1	7.6	-5.0	24.4	-10.0	-18.5
CCN1C(=O)CC(N2CCC(C(=O)N3CCOCC3)CC2)C1=O (stereo unspecified)	8.5	-6.8	-2.4	3.5	-4.7
CCC1=NN2C(=N)/C(=C\c3cccn3-c3ccc(Cl)cc3)C(=O)N=C2S1	1.9	-2.9	7.2	-2.1	-1.4
O=C(CSc1nnc(Cc2ccccc2)n1Cc1ccco1)NC1CCCC1	22.2*	-5.0	6.6	-14.6	-26.9
CCC(Sc1nc(-c2ccccc2)c(C#N)c(=O)[nH]1)C(=O)Nc1cc(C)on1 (stereo unspecified)	0.6	-3.0	50.2*	-8.8	-13.5
Cc1ccc(C)c(NC(=O)Cn2nnc(-c3ccncc3)n2)c1	4.3	·	1.8	0.5	-1.1
CC(C)(C)NC(=O)C[C@H]1C[C@H](C(=O)N2CCCCC2)[C@@]2(CCc3ccccc3)c3[nH]c4cc(-c5ccco5)ccc4c3CCN2C1=O	23.9*	-11.2	21.6	-13.0	1.9
SMILES	PRMT1 inh	TCR CD3 inh	rCAG binder	SIAE primary	ABHD4 inh
Clc1ccccc1-c1nn2c(-c3cc(-c4ccccc4)n[nH]3)nnc2s1	-4.7	·	15.4	-11.6	-30.4
CCOc1ccc(-c2nc(C#N)c(NCc3ccc4c(c3)OCO4)o2)cc1	-1.5	4.3	4.4	17.8*	-0.2
C[C@H](NC(=O)[C@@H]1CSC2c3ccccc3C(=O)N21)C(=O)NCCc1ccc(F)cc1 (stereo partly specified)	24.7*	-2.2	7.8	-5.0	-5.5
Cc1cccc(N2CCN(C(=O)CCC(=O)N3CC(C)Oc4ccccc43)CC2)c1C (stereo unspecified)	-3.4	20.5*	-0.7	-4.8	-0.8
CCC(c1nnnn1Cc1ccco1)N(CCN1CCOCC1)Cc1cc2cc(C)ccc2[nH]c1=O (stereo unspecified)	21.4*	8.1	6.2	2.6	3.8
O=C1NC(=O)C(=Cc2ccco2)S1	18.3	10.2	4.9	-7.2	23.8
COc1ccc(CC(=O)Nc2ccc(N3CCOCC3)cc2)cc1S(=O)(=O)N1CCOCC1	5.3	-9.4	-0.7	6.1	1.4
CCN1C(=O)CC(NCc2ccc3c(c2)OCO3)C1=O (stereo unspecified)	2.8	2.6	2.0	0.9	8.2
